Data from ChEMBL document CHEMBL4251683, “Improved Dose-Response Relationship of (+)-Discodermolide-Taxol Hybrid Congeners” (2018).
Calls of active or inactive are those of the source. No cut-off for these calls is given here.

Assays:
Hs-578T [1] = assay: Induction of senescence in human Hs578T cells assessed as increase in cell population with high side scatter at 100 nM after 10 days by DAPI staining based flow cytometry; format: functional
Outline: (§1)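 HS578T treated with 100 nM doxorubicin for 10 days, then stained with DAPI for live-cell flow cytometry. Forward scatter (volume) and side scatter (granularity) recorded. Dead cells were DAPI+; senescent cells were high FSC and SSC with low DAPI uptake; mitotic catastrophe was FSC increase only.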

Hs-578T [2] = assay: Induction of mitotic catastrophe in human Hs578T cells assessed as increase in cell population with high forward scatter at 100 nM after 10 days by DAPI staining based flow cytometry; format: functional; outline: as §1
Hs-578T [3] = assay: Induction of senescence in human Hs578T cells assessed as increase in IL-8 mRNA expression level at 100 nM after 10 days by qRT-PCR analysis; format: functional, cell-based
Outline: (§2)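 HS578T exposed to 100 nM doxorubicin for 10 days, then sorted for SSC+ DAPI− cells. Sorted and unsorted populations assayed by qRT-PCR for SASP transcripts. Expression was normalised to cyclophilin B, and groups compared by unpaired t test.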

Hs-578T [4] = assay: Induction of senescence in human Hs578T cells assessed as increase in dead cells at 100 nM after 10 days by DAPI staining based flow cytometry; format: functional, cell-based; outline: as §1
Hs-578T [5] = assay: Induction of senescence in human Hs578T cells assessed as increase in IL-6 mRNA expression level at 100 nM after 10 days by qRT-PCR analysis; format: functional, cell-based; outline: as §2
Hs-578T [6] = assay: Induction of senescence in human Hs578T cells assessed as increase in cell population with high forward scatter at 100 nM after 10 days by DAPI staining based flow cytometry; format: functional; outline: as §1
Hs-578T [7] = assay: Induction of senescence in human Hs578T cells assessed as increase in CXCL1 mRNA expression level at 100 nM after 10 days by qRT-PCR analysis; format: functional, cell-based; outline: as §2
MDA-MB-468 [8] = assay: Induction of senescence in human MDA-MB-468 cells assessed as increase in IL-8 mRNA expression level at EC80 concentration after 6 days by qRT-PCR analysis; format: functional, cell-based
Outline: (§3)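 Cells treated 6 days at EC80 doses (derived from dose-response data) and analysed for SASP transcripts by qRT-PCR. Expression was normalised to cyclophilin B and expressed relative to vehicle-treated asynchronous cells. Bars are mean ± SEM (n = 2).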

MDA-MB-157 = assay: Antiproliferative activity against human MDA-MB-157 cells after 3 to 7 days by SRB assay; format: functional, cell-based
Outline: (§4)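 Sulforhodamine B total-protein read-out on adherent cells maintained in RPMI with 10% FBS. Seeding was 900–4000 cells per well depending on line, with 24 h allowed for attachment. Six replicate wells per concentration, exposure for three cell doublings (3 to 7 days); DMSO final below 0.01%. Logistic sigmoidal fit by nonlinear least squares gave EC50, EMax and AUC; experiments repeated at least three times.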

MDA-MB-468 [9] = assay: Induction of senescence in human MDA-MB-468 cells at EC80 concentration after 3 to 6 days by DAPI staining based flow cytometry; format: functional
Outline: (§5)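 Compounds given at approximately EC80 (taken from the cell's own dose-response data) for 3 to 6 days depending on line. Floating and trypsinized adherent cells were pooled, washed 3–5 times in warm PBS, and stained with DAPI (1/10,000) in PBS with 4% FBS on ice. Flow cytometry counted 10 000 cells per gate: dead = DAPI+, senescent = SSC+ DAPI−. Duplicate experiments, mean ± SEM.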

Bos taurus = organism: Bos taurus; assay: Induction of bovine brain tubulin alpha polymerization assessed as alpha tubulin expression by measuring pellet/supernatant and pellet fraction level at 3 uM after 1 hr by immunoblot method (reference value: 10.4%)
Outline: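 Purified bovine brain tubulin incubated 30 min at 37 °C with 3 μM compound in MEM–glycerol buffer, 2 mM GTP, pH 6.9. Spun at 120000g, 37 °C, 1 h. Supernatant and SDS-solubilized pellet run on SDS-PAGE, α-tubulin quantified by Western blot, % polymerized calculated as P/(S + P).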

MCF7 = assay: Antiproliferative activity against human MCF7 cells after 3 to 7 days by SRB assay; format: functional, cell-based; outline: as §4
MDA-MB-468 [10] = assay: Induction of senescence in human MDA-MB-468 cells assessed as increase in CXCL1 mRNA expression level at EC80 concentration after 6 days by qRT-PCR analysis; format: functional, cell-based; outline: as §3
HCC1143 = assay: Antiproliferative activity against human HCC1143 cells after 3 to 7 days by SRB assay; format: functional, cell-based; outline: as §4
MDA-MB-468 [11] = assay: Antiproliferative activity against human MDA-MB-468 cells after 3 to 7 days by SRB assay; format: functional, cell-based; outline: as §4
BT-549 [12] = assay: Induction of senescence in human BT549 cells at EC80 concentration after 3 to 6 days by DAPI staining based flow cytometry; format: functional; outline: as §5
Hs-578T [13] = assay: Induction of cell death in human Hs578T cells at EC80 concentration after 3 to 6 days by DAPI staining based flow cytometry; format: functional; outline: as §5
MDA-MB-468 [14] = assay: Induction of senescence in human MDA-MB-468 cells assessed as increase in PAI1 mRNA expression level at EC80 concentration after 6 days by qRT-PCR analysis; format: functional, cell-based; outline: as §3
HEY [15] = assay: Antiproliferative activity against human HEY cells after 3 to 7 days by SRB assay; format: functional, cell-based; outline: as §4
MDA-MB-468 [16] = assay: Induction of cell death in human MDA-MB-468 cells at EC80 concentration after 3 to 6 days by DAPI staining based flow cytometry; format: functional; outline: as §5
HEY [17] = assay: Induction of senescence in human HEY cells assessed as increase in CXCL1 mRNA expression level at EC80 concentration after 6 days by qRT-PCR analysis; format: functional, cell-based; outline: as §3
HEY [18] = assay: Induction of senescence in human HEY cells assessed as increase in IL-8 mRNA expression level at EC80 concentration after 6 days by qRT-PCR analysis; format: functional, cell-based; outline: as §3
BT-549 [19] = assay: Induction of cell death in human BT549 cells at EC80 concentration after 3 to 6 days by DAPI staining based flow cytometry; format: functional; outline: as §5
Hs-578T [20] = assay: Induction of senescence in human Hs578T cells at EC80 concentration after 3 to 6 days by DAPI staining based flow cytometry; format: functional; outline: as §5
A549 = assay: Antiproliferative activity against human A549 cells after 3 to 7 days by SRB assay; format: functional, cell-based; outline: as §4
BT-20 = assay: Antiproliferative activity against human BT20 cells after 3 to 7 days by SRB assay; format: functional, cell-based; outline: as §4
HEY [21] = assay: Induction of senescence in human HEY cells at EC80 concentration after 3 to 6 days by DAPI staining based flow cytometry; format: functional; outline: as §5
HEY [22] = assay: Induction of senescence in human HEY cells assessed as increase in PAI1 mRNA expression level at EC80 concentration after 6 days by qRT-PCR analysis; format: functional, cell-based; outline: as §3
Hs-578T [23] = assay: Antiproliferative activity against human Hs578T cells after 3 to 7 days by SRB assay; format: functional, cell-based; outline: as §4
BT-549 [24] = assay: Antiproliferative activity against human BT549 cells after 3 to 7 days by SRB assay; format: functional, cell-based; outline: as §4

SMILES | Activity (MDA-MB-157) | Activity (MDA-MB-468 [9]) | Activity (Bos taurus) | Activity (MCF7) | Activity (HCC1143) | Activity (MDA-MB-468 [11]) | Activity (BT-549 [12]) | Activity (Hs-578T [13]) | Activity (HEY [15]) | Activity (MDA-MB-468 [16]) | Activity (HEY [17]) | Activity (HEY [18]) | Activity (BT-549 [19]) | Activity (Hs-578T [20]) | Activity (A549) | Activity (BT-20) | Activity (HEY [21]) | Activity (HEY [22]) | Activity (Hs-578T [23]) | Activity (BT-549 [24]) | further results
COc1cccc2c1C(=O)c1c(O)c3c(c(O)c1C2=O)C[C@@](O)(C(=O)CO)C[C@@H]3O[C@H]1C[C@H](N)[C@H](O)[C@H](C)O1 | – | – | – | – | – | – | – | – | – | – | – | – | – | – | – | – | – | – | – | – | Activity (Hs-578T [1]): Active; Activity (Hs-578T [2]): Active; Activity (Hs-578T [3]): Active; Activity (Hs-578T [4]): Active; Activity (Hs-578T [5]): Active; Activity (Hs-578T [6]): Active; Activity (Hs-578T [7]): Active
C=C/C=C\[C@H](C)[C@H](OC(=O)NCCCNC(=O)c1cccc(N=[N+]=[N-])c1)[C@@H](C)[C@H](O)[C@@H](C)C/C(C)=C\[C@H](C)[C@@H](O)[C@@H](C)/C=C\[C@@H](O)C[C@@H]1OC(=O)[C@H](C)[C@@H](O)[C@H]1C | Active | <10% | 60% | Active | Active | Active | <10% | inactive | Active | Active | Active | Active | Active | 15 - 18% | Active | Active | 10 - 15% | Active | Active | Active | Activity (MDA-MB-468 [8]): Active; Activity (MDA-MB-468 [10]): Active; Activity (MDA-MB-468 [14]): Active
CC(=O)O[C@H]1C(=O)[C@@]2(C)[C@H]([C@H](OC(=O)c3ccccc3)[C@]3(O)C[C@H](OC(=O)[C@H](O)[C@@H](NC(=O)c4ccccc4)c4ccccc4)C(C)=C1C3(C)C)[C@]1(OC(C)=O)CO[C@@H]1C[C@@H]2O [PACLITAXEL] | Active | – | 15.8% | Active | Active | Active | – | – | Active | – | – | – | – | 15 - 18% | Active | Active | 10 - 15% | – | Active | Active | –
C=C/C=C\[C@H](C)[C@H](OC(=O)NCCCCNC(=O)c1ccc(N=[N+]=[N-])cc1)[C@@H](C)[C@H](O)[C@@H](C)C/C(C)=C\[C@H](C)[C@@H](O)[C@@H](C)/C=C\[C@@H](O)C[C@@H]1OC(=O)[C@H](C)[C@@H](O)[C@H]1C | – | <10% | 52.2% | – | – | – | <10% | inactive | – | Active | Active | Active | Active | 15 - 18% | – | – | 10 - 15% | Active | – | – | –
C=C/C=C\[C@H](C)[C@H](OC(=O)NCCCNC(=O)c1ccc(N=[N+]=[N-])cc1)[C@@H](C)[C@H](O)[C@@H](C)C/C(C)=C\[C@H](C)[C@@H](O)[C@@H](C)/C=C\[C@@H](O)C[C@@H]1OC(=O)[C@H](C)[C@@H](O)[C@H]1C | Active | <10% | 64.2% | Active | Active | Active | <10% | inactive | Active | Active | Active | Active | Active | 15 - 18% | Active | Active | 10 - 15% | Active | Active | Active | Activity (MDA-MB-468 [8]): Active; Activity (MDA-MB-468 [10]): Active; Activity (MDA-MB-468 [14]): Active
C=C/C=C\[C@H](C)[C@H](OC(=O)NCCNC(=O)c1ccc(N=[N+]=[N-])cc1)[C@@H](C)[C@H](O)[C@@H](C)C/C(C)=C\[C@H](C)[C@@H](O)[C@@H](C)/C=C\[C@@H](O)C[C@@H]1OC(=O)[C@H](C)[C@@H](O)[C@H]1C | – | <10% | 54.6% | – | – | – | <10% | inactive | – | Active | Active | Active | Active | 15 - 18% | – | – | 10 - 15% | Active | – | – | –
C=C/C=C\[C@H](C)[C@H](OC(=O)NCCCNC(=O)c1ccc(C2(C(F)(F)F)N=N2)cc1)[C@@H](C)[C@H](O)[C@@H](C)C/C(C)=C\[C@H](C)[C@@H](O)[C@@H](C)/C=C\[C@@H](O)C[C@@H]1OC(=O)[C@H](C)[C@@H](O)[C@H]1C | Active | <10% | 56.1% | Active | Active | Active | <10% | inactive | Active | Active | Active | Active | Active | 15 - 18% | Active | Active | 10 - 15% | Active | Active | Active | Activity (MDA-MB-468 [8]): Active; Activity (MDA-MB-468 [10]): Active; Activity (MDA-MB-468 [14]): Active
C=C/C=C\[C@H](C)[C@H](OC(N)=O)[C@@H](C)[C@H](O)[C@@H](C)C/C(C)=C\[C@H](C)[C@@H](O)[C@@H](C)/C=C\[C@@H](O)C[C@@H]1OC(=O)[C@H](C)[C@@H](O)[C@H]1C [DISERMOLIDE] | Active | – | 59.3% | Active | Active | Active | – | inactive | Active | – | – | – | – | 15 - 18% | Active | Active | 10 - 15% | – | Active | Active | Activity (MDA-MB-468 [8]): Active; Activity (MDA-MB-468 [10]): Active; Activity (MDA-MB-468 [14]): Active
